≈ marks a conversion by molar mass, not a printed value. Calls of active or inactive are those of the source.
Assays:
[1] = test system: Staphylococcus aureus; assay: Antimicrobial activity against Staphylococcus aureus DM4001 by broth macrodilution method; type: functional
How it was run: (§1)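 Broth macrodilution MIC in Mueller Hinton broth following CLSI guidelines. Inoculum was prepared by direct colony suspension from an 18−20 h tryptic soy agar plate.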

[2] = test system: Bacillus cereus; assay: Antimicrobial activity against Bacillus cereus ATCC 11778 by broth macrodilution method; type: functional
How it was run: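 CLSI broth macrodilution in Mueller Hinton broth. Inoculum was made by direct colony suspension from colonies on an 18−20 h tryptic soy agar plate. The value is the MIC.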

[3] = Selectivity index, ratio of HC50 for induction of hemolysis in New Zealand white rabbit RBC to MIC for Staphylococcus aureus DM09809R
[4] = Selectivity index, ratio of HC50 for induction of hemolysis in New Zealand white rabbit RBC to MIC for Bacillus cereus ATCC 11778
[5] = Retention time of the compound; type: physicochemical
How it was run: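 Reverse-phase HPLC of 20 μL injections of a 10 μg/mL sample at 1 mL/min. Gradient: 5−55% ACN over 5 min, then 55−95% over 15 min.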

[6] = Selectivity index, ratio of HC50 for induction of hemolysis in New Zealand white rabbit RBC to MIC for Staphylococcus aureus DM21455
[7] = test system: Staphylococcus aureus; assay: Antimicrobial activity against methicillin resistant Staphylococcus aureus DM21455 by broth macrodilution method; type: functional; how it was run: as §1
[8] = Selectivity index, ratio of HC50 for induction of hemolysis in New Zealand white rabbit RBC to MIC for Staphylococcus aureus DM4001
[9] = Induction of hemolysis in New Zealand white rabbit RBC after 1 hr; type: cell-based, Oryctolagus cuniculus, Erythrocyte; conditions: for HC50 at 1 h: New Zealand white, red blood cells (RBC)
How it was run: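 Fresh red blood cells isolated from New Zealand white rabbits. Lysis measured over a compound concentration series; HC50 taken as the concentration lysing 50% of RBCs.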

[10] = test system: Staphylococcus aureus; assay: Antimicrobial activity against methicillin resistant Staphylococcus aureus DM09809R by broth macrodilution method; type: functional; how it was run: as §1
[11] = test system: Staphylococcus aureus; assay: Antimicrobial activity against Staphylococcus aureus ATCC 29213 at 0.5 times MIC measured after 17 passages by multistep passage drug resistance selection study relative to wild type Staphylococcus aureus ATCC 29213 before passage; type: functional
How it was run: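 Multipassage selection in S. aureus ATCC29213 across an eight-concentration dilution series. Growth was read after 20−22 h. Bacteria growing at 0.5 × MIC were repassaged into a fresh series, 17 passages in total. Resistance was defined as a more than 4-fold rise over the initial MIC.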

[12] = test system: Staphylococcus aureus; assay: Antimicrobial activity against Staphylococcus aureus ATCC 29213 infected in mouse cornea infection model assessed as reduction in viable bacterial count at 0.3% solution applied topically 5 times/day dosed 1 day after infection relative to control; type: functional
How it was run: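 Mouse cornea given three superficial 1 mm scratches on one eye under ketamine/xylazine, then 10 μL of S. aureus ATCC 29213 suspension (1 × 10^8 CFU/mL in USP phosphate buffer) applied topically. Treated topically 5 times/day from day 1 postinfection; PBS negative control; 4 mice/group killed on days 1, 2 and 3. Corneas homogenized in 0.9% NaCl with 0.25% BSA, plated in duplicate on TSA (48 h, 35 °C); log10 CFU/cornea.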

[13] = test system: Staphylococcus aureus; assay: Antimicrobial activity against Staphylococcus aureus ATCC 29213 by broth macrodilution method; type: functional; how it was run: as §1
[14] = test system: Staphylococcus aureus; assay: Antimicrobial activity against methicillin resistant Staphylococcus aureus DM21455 in absence of 4% BSA by broth macrodilution method; type: functional; how it was run: as §1
[15] = test system: Listeria monocytogenes; assay: Antimicrobial activity against Listeria monocytogenes isolates by broth macrodilution method; type: functional
[16] = test system: Enterococcus; assay: Antimicrobial activity against vancomycin-resistant Enterococcus isolates by broth macrodilution method; type: functional
[17] = test system: Staphylococcus aureus; assay: Antimicrobial activity against Staphylococcus aureus ATCC 29213 in presence of 4% BSA by broth macrodilution method; type: functional
How it was run: (§2)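 MIC by CLSI broth macrodilution in Mueller Hinton broth, with BSA added to the bacterial suspension at a final 4% w/v. Inoculum was made by direct colony suspension from an 18−20 h tryptic soy agar plate.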

[18] = test system: Staphylococcus aureus; assay: Antimicrobial activity against Staphylococcus aureus ATCC 29213 in absence of 4% BSA by broth macrodilution method; type: functional; how it was run: as §1
[19] = test system: Streptococcus; assay: Antimicrobial activity against Streptococcus isolates by broth macrodilution method; type: functional
[20] = test system: Enterococcus; assay: Antimicrobial activity against vancomycin-sensitive Enterococcus isolates by broth macrodilution method; type: functional
[21] = test system: Staphylococcus aureus; assay: Antimicrobial activity against methicillin resistant Staphylococcus aureus DM21455 in presence of 4% BSA by broth macrodilution method; type: functional; how it was run: as §2
[22] = test system: Corynebacterium jeikeium; assay: Antimicrobial activity against Corynebacterium jeikeium isolates by broth macrodilution method; type: functional
[23] = test system: Staphylococcus aureus; assay: Bactericidal activity against Staphylococcus aureus DM21455 assessed as reduction in bacterial count 2048 ug/mL after 2 hrs by cell counting based time assay; type: functional, organism-based
How it was run: (§3)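 Time-kill at 35 °C with colonies taken from an 18−20 h tryptic soy agar plate and suspended in CA-MHB at 10^5−10^6 CFU/mL, then drug added. Aliquots taken at set times were diluted 10-fold serially in D/E neutralization broth, spread on tryptic soy agar, incubated 48−72 h at 35 °C, and colonies counted. Strains: MRSA DM21455, vanA and vanB VRE.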

[24] = test system: Enterococcus; assay: Bactericidal activity against vancomycin-resistant Enterococcus isolates assessed as reduction in bacterial count 2048 ug/mL after 2 hrs by cell counting based time assay; type: functional, organism-based; how it was run: as §3
[25] = test system: Staphylococcus aureus; assay: Bactericidal activity against Staphylococcus aureus DM21455 assessed as reduction in bacterial count 2048 ug/mL after 24 hrs by cell counting based time assay; type: functional, organism-based; how it was run: as §3
[26] = test system: Enterococcus; assay: Bactericidal activity against vancomycin-resistant Enterococcus isolates assessed as reduction in bacterial count 2048 ug/mL after 24 hrs by cell counting based time assay; type: functional, organism-based; how it was run: as §3

Compound	MIC [1]	MIC [2]	Selectivity Index [3]	Selectivity Index [4]	Selectivity Index [6]	MIC [7]	Selectivity Index [8]	HC50 at 1 h [9]	MIC [10]	other results
CCN(CC)CCCCOc1ccc2c(=O)c3c(O)cc(OCCCCN(CC)CC)cc3oc2c1	> 50 µg/mL	–	–	–	–	–	–	–	–	–
COc1c(OCC(=O)N[C@@H](CCCNC(=N)N)C(=O)OC(C)(C)C)cc2oc3cc(OCC(=O)N[C@@H](CCCNC(=N)N)C(=O)OC(C)(C)C)c(CC=C(C)C)c(O)c3c(=O)c2c1CC=C(C)C	12 µg/mL (≈ 12.6 µM)	12 µg/mL (≈ 12.6 µM)	7	7	7	12 µg/mL (≈ 12.6 µM)	7	79 µg/mL	12 µg/mL (≈ 12.6 µM)	Retention_time [5]: 9.51 min
COc1c(OCC(=O)O)cc2oc3cc(OCC(=O)O)c(CC=C(C)C)c(O)c3c(=O)c2c1CC=C(C)C	> 50 µg/mL	> 50 µg/mL	–	–	–	> 50 µg/mL	–	> 400 µg/mL	> 50 µg/mL	–
COc1c(N2CCNC(C)C2)c(F)cc2c(=O)c(C(=O)O)cn(C3CC3)c12 (configuration not stated) [GATIFLOXACIN]	–	–	–	–	–	–	–	–	–	Ratio [11]: 64; Ratio [12]: 2.06; MIC [13]: 0.1 µg/mL (≈ 0.266 µM)
CN[C@H](CC(C)C)C(=O)N[C@H]1C(=O)N[C@@H](CC(N)=O)C(=O)N[C@H]2C(=O)N[C@H]3C(=O)N[C@H](C(=O)N[C@H](C(=O)O)c4cc(O)cc(O)c4-c4cc3ccc4O)[C@H](O)c3ccc(c(Cl)c3)Oc3cc2cc(c3O[C@@H]2O[C@H](CO)[C@@H](O)[C@H](O)[C@H]2O[C@H]2C[C@](C)(N)[C@H](O)[C@H](C)O2)Oc2ccc(cc2Cl)[C@H]1O [VANCOMYCIN]	–	–	–	–	–	–	–	–	–	MIC [14]: 0.78 µg/mL (≈ 0.538 µM); MIC [15]: 0.5 µg/mL (≈ 0.345 µM); MIC [16]: 8 µg/mL (≈ 5.52 µM); MIC [17]: 1.56 µg/mL; MIC [18]: 0.78 µg/mL (≈ 0.538 µM); MIC [19]: 0.5 µg/mL (≈ 0.345 µM); MIC [20]: 1 µg/mL (≈ 0.69 µM); MIC [21]: 0.78 µg/mL; MIC [22]: 0.5 µg/mL (≈ 0.345 µM); Activity [23]: inactive; Activity [24]: inactive; Activity [25]: inactive; Activity [26]: inactive
CCN(CC)CCCCOc1cc2oc3cc(OCCCCN(CC)CC)c(OC)c(CCC(C)C)c3c(=O)c2c(O)c1CCC(C)C	3 µg/mL (≈ 4.48 µM)	–	–	–	–	–	–	–	–	–
CCCCCCCCCC(=O)N[C@@H](Cc1c[nH]c2ccccc12)C(=O)N[C@H](CC(N)=O)C(=O)N[C@@H](CC(=O)O)C(=O)N[C@@H]1C(=O)NCC(=O)N[C@@H](CCCN)C(=O)N[C@@H](CC(=O)O)C(=O)N[C@H](C)C(=O)N[C@@H](CC(=O)O)C(=O)NCC(=O)N[C@H](CO)C(=O)N[C@@H]([C@H](C)CC(=O)O)C(=O)N[C@@H](CC(=O)c2ccccc2N)C(=O)O[C@@H]1C	–	–	–	–	–	–	–	–	–	MIC [14]: 0.39 µg/mL (≈ 0.241 µM); MIC [17]: 6.25 µg/mL; MIC [18]: 0.39 µg/mL (≈ 0.241 µM); MIC [21]: 6.25 µg/mL
H-GIGKFLKKAKKFGKAFVKILKK-NH2 [PEXIGANAN]	12.5 µg/mL	12.5 µg/mL	2	2	2	12.5 µg/mL	2	120 µg/mL	25 µg/mL	MIC [14]: 12.5 µg/mL; MIC [17]: 200 µg/mL; MIC [18]: 12.5 µg/mL; MIC [21]: 200 µg/mL
COc1c(OCC(=O)N[C@@H](CCCNC(=N)N)C(N)=O)cc2oc3cc(OCC(=O)N[C@@H](CCCNC(=N)N)C(N)=O)c(CC=C(C)C)c(O)c3c(=O)c2c1CC=C(C)C	6 µg/mL (≈ 7.17 µM)	6 µg/mL (≈ 7.17 µM)	13	13	128	1 µg/mL (≈ 1.19 µM)	13	128 µg/mL	6 µg/mL (≈ 7.17 µM)	Retention_time [5]: 7.4 min
O=c1c2ccc(OCCCCBr)cc2oc2cc(OCCCCBr)cc(O)c12	> 50 µg/mL	–	–	–	–	–	–	–	–	–
N=C(N)NCCCCC(=O)Nc1cc(C(F)(F)F)cc(NC(=O)c2cc(C(=O)Nc3cc(C(F)(F)F)cc(NC(=O)CCCCNC(=N)N)c3O[C@@H]3CCNC3)ncn2)c1O[C@@H]1CCNC1 [BRILACIDIN]	4 µg/mL (≈ 4.27 µM)	4 µg/mL (≈ 4.27 µM)	44	44	44	4 µg/mL (≈ 4.27 µM)	44	175 µg/mL	4 µg/mL (≈ 4.27 µM)	–
COc1c(O)cc2oc3cc(O)c(CCC(C)C)c(O)c3c(=O)c2c1CCC(C)C	50 µg/mL (≈ 121 µM)	–	–	–	–	–	–	–	–	–
CCCCCCCCNCCC[C@@H](C)[C@H]1CC[C@H]2[C@H]3[C@H](OCCCN)C[C@H]4C[C@H](OCCCN)CC[C@]4(C)[C@H]3C[C@H](OCCCN)[C@]12C	0.4 µg/mL (≈ 0.591 µM)	0.4 µg/mL (≈ 0.591 µM)	73	73	73	0.4 µg/mL (≈ 0.591 µM)	73	–	0.4 µg/mL (≈ 0.591 µM)	MHC ([9]; erythrocyte, 1 h): 29 µg/mL
COc1c(OCCCCBr)cc2oc3cc(OCCCCBr)c(CCC(C)C)c(O)c3c(=O)c2c1CCC(C)C	> 50 µg/mL	–	–	–	–	–	–	–	–	–
O=c1c2ccc(O)cc2oc2cc(O)cc(O)c12	> 50 µg/mL	–	–	–	–	–	–	–	–	–
COC(=O)C(CCCCN)NC(=O)COc1cc2oc3cc(OCC(=O)NC(CCCCN)C(=O)OC)c(OC)c(CC=C(C)C)c3c(=O)c2c(O)c1CC=C(C)C (configuration not stated)	6 µg/mL (≈ 7.4 µM)	12 µg/mL (≈ 14.8 µM)	–	–	–	12 µg/mL (≈ 14.8 µM)	–	39 µg/mL	6 µg/mL (≈ 7.4 µM)	–
CCn1cc(C(=O)O)c(=O)c2cc(F)c(N3CCNCC3)cc21 [NORFLOXACIN]	–	–	–	–	–	–	–	–	–	Ratio [11]: 64; MIC [13]: 2 µg/mL (≈ 6.26 µM)
CCOC(=O)[C@H](CCCNC(=N)N)NC(=O)COc1cc2oc3cc(OCC(=O)N[C@@H](CCCNC(=N)N)C(=O)OCC)c(OC)c(CC=C(C)C)c3c(=O)c2c(O)c1CC=C(C)C	6 µg/mL (≈ 6.7 µM)	12 µg/mL (≈ 13.4 µM)	5	5	9	6 µg/mL (≈ 6.7 µM)	9	56 µg/mL	12 µg/mL (≈ 13.4 µM)	Retention_time [5]: 8.38 min
COc1c(O)cc2oc3cc(O)c(CC=C(C)C)c(O)c3c(=O)c2c1CC=C(C)C [MANGOSTIN]	2 µg/mL (≈ 4.87 µM)	2 µg/mL (≈ 4.87 µM)	5	5	5	2 µg/mL (≈ 4.87 µM)	5	–	2 µg/mL (≈ 4.87 µM)	–
COC(=O)C(Cc1cnc[nH]1)NC(=O)COc1cc2oc3cc(OCC(=O)NC(Cc4cnc[nH]4)C(=O)OC)c(OC)c(CC=C(C)C)c3c(=O)c2c(O)c1CC=C(C)C (configuration not stated)	> 50 µg/mL	> 50 µg/mL	–	–	–	> 50 µg/mL	–	> 400 µg/mL	> 50 µg/mL	–

From ChEMBL document CHEMBL3414569, “Amino acid modified xanthone derivatives: novel, highly promising membrane-active antimicrobials for multidrug-resistant Gram-positive bacterial infections” (J Med Chem, 2015)
